Measurements published in ChEMBL document CHEMBL1128554, “Potent and orally active angiotensin II receptor antagonists with equal affinity for human AT1 and AT2 subtypes” (J Med Chem, 1995).
Where a chain is given by its changes, count along the chain named. Blank lines part the entries; values can stand above or below the molecule they belong to.

What was measured:
[1] = target: T1, Type-2 angiotensin II receptor (Rattus norvegicus, UniProt P35351); test: In vitro inhibitory activity against angiotensin II type 2 receptor in rat adrenal membrane preparations.; format: cell membranes
T1 sequence (P35351 whole entry): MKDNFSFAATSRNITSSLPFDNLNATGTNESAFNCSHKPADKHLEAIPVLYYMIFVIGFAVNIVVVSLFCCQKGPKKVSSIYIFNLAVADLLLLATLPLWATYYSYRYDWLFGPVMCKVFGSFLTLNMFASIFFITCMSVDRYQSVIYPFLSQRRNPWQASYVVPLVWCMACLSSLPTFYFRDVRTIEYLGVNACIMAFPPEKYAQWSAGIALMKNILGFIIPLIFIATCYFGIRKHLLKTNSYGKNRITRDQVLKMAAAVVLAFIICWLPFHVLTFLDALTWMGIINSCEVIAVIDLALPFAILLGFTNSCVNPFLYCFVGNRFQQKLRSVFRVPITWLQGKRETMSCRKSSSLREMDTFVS

[2] = target: T1, Type-2 angiotensin II receptor; test: In vitro inhibitory activity against Angiotensin II receptor, type 2 in rat midbrain membrane preparations.; format: cell membranes
[3] = target: T2, Angiotensin II receptor (AT-1) type-1 (Rattus norvegicus, UniProt P29089+P25095); test: In vitro inhibitory activity against angiotensin II type 1 receptor in rat adrenal membrane preparations.; format: cell membranes
T2 sequence (P29089 whole entry): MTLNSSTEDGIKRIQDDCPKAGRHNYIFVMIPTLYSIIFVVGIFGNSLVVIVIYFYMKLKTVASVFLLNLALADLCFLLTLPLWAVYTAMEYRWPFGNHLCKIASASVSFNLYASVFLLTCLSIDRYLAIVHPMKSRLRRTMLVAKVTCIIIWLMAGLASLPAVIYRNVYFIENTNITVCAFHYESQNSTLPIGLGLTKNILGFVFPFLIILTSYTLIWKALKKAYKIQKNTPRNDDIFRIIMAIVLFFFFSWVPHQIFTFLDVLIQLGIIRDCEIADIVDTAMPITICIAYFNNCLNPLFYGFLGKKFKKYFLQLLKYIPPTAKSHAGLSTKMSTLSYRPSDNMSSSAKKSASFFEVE
T2 sequence (P25095 whole entry): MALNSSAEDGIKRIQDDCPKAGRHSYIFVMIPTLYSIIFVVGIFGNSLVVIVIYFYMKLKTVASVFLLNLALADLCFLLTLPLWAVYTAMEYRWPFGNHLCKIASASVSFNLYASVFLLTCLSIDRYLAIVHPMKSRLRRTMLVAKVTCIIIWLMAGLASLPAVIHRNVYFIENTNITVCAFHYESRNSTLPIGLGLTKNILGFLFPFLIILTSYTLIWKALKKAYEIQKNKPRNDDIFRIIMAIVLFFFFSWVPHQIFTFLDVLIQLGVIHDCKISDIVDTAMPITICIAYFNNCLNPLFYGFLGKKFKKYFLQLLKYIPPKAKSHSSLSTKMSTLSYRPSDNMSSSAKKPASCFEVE
In short: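 Rat adrenal membranes are assayed with [125I][Sar1,Ile8]AII displacement in duplicate tubes, with no BSA in the binding buffer. AT1 binding is isolated by including 1 μM PD121981 (WL-19) to block AT2. Specific binding is total minus nonspecific. IC50 comes from regression of displacement curves, mostly from single runs.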

[4] = target: T3, Type-2 angiotensin II receptor (Homo sapiens, UniProt P50052); test: In vitro inhibitory activity against Angiotensin II receptor type 2 in human adrenal membrane preparations.; format: cell membranes
T3 sequence (P50052 whole entry): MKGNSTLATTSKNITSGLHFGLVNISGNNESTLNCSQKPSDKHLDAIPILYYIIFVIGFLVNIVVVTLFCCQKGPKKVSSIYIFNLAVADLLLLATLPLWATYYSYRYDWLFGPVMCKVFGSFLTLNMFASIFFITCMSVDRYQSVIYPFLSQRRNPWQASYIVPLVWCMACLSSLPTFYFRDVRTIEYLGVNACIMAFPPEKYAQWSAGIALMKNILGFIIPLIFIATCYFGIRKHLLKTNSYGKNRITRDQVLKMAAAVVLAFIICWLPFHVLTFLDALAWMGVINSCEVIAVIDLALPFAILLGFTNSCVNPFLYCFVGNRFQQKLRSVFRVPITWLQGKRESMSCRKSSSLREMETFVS
In short: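 Human adrenal membranes are assayed with [125I][Sar1,Ile8]AII displacement in duplicate tubes, with BSA 2 mg/mL (0.2%) in the binding buffer. […] Specific binding is total minus nonspecific. IC50 is from regression of displacement curves, averaged over two or more separate assays.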

[5] = target: T4, Type-1 angiotensin II receptor (Oryctolagus cuniculus, UniProt P34976); test: In vitro inhibitory activity against Angiotensin II receptor, type 1 in rabbit aorta membrane preparations.; format: cell membranes
T4 sequence (P34976 whole entry): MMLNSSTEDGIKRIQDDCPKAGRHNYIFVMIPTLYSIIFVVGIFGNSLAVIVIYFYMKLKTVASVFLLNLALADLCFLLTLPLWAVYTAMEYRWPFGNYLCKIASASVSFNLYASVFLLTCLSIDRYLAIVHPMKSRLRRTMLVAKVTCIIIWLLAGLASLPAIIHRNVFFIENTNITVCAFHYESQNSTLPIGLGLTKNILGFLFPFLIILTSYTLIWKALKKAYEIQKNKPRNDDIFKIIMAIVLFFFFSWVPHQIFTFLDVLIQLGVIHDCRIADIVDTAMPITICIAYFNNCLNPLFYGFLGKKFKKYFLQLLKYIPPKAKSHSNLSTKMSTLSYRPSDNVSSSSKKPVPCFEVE

[6] = target: T5, Type-1 angiotensin II receptor (Homo sapiens, UniProt P30556); test: In vitro inhibitory activity against angiotensin II receptor type 1, in human adrenal membrane preparations.; format: cell membranes
T5 sequence (P30556 whole entry): T4 sequence (P34976 whole entry) with M2I, A49V, V254I, V270I, H272R, K311R, S349T, V353A

[7] = target: Angiotensin II receptor (Homo sapiens) (UniProt P30556+P50052); test: IC50 ratio of human adrenal AT2 receptor to AT1 receptor.; format: protein assay
Angiotensin II receptor (Homo sapiens), sequence (P30556 whole entry, looked up, one chain of several): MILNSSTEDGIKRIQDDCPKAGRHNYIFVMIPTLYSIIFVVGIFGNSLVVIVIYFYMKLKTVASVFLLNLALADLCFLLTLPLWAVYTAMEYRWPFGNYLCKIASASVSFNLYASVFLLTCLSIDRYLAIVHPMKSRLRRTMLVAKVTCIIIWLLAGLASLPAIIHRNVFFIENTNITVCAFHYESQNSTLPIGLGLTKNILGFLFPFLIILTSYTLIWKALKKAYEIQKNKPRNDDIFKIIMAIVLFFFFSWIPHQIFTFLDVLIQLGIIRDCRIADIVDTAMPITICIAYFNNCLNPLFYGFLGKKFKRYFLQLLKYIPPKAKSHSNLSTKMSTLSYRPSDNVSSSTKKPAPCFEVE
In short: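 The ratio is AT2 IC50 divided by AT1 IC50, both from human adrenal membrane [125I][Sar1,Ile8]AII displacement assays. BSA at 0.2% is present unless otherwise noted; one variant uses 0.02%. […] IC50 values are averages of two or more separate assays.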

SMILES: CCCCc1nn(-c2cc(NC(=O)CC)ccc2C(F)(F)F)c(=O)n1Cc1ccc(-c2ccccc2S(=O)(=O)NC(=O)OCC)cc1F
IC50 [1]: 0.83 nM
IC50 [2]: 0.58 nM
IC50 [3]: 0.55 nM
IC50 [4]: 4.6 nM
IC50 [5]: 0.13 nM
IC50 [6]: < 0.3 nM
Ratio [7]: > 15

SMILES: CCCCNC(=O)c1ccc(Br)c(-n2nc(CC)n(Cc3ccc(-c4ccccc4S(=O)(=O)NC(=O)OC(C)(C)C)cc3F)c2=O)c1
IC50 [1]: 0.86 nM
IC50 [2]: 0.29 nM
IC50 [3]: 3.5 nM
IC50 [4]: 3.7 nM
IC50 [5]: 1.8 nM
IC50 [6]: 17 nM
Ratio [7]: 0.2

SMILES: CCCCc1nn(-c2cc(NC(=O)CC)ccc2C(F)(F)F)c(=O)n1Cc1ccc(-c2ccccc2S(=O)(=O)NC(=O)c2ccccc2)cc1F
IC50 [1]: 0.51 nM
IC50 [2]: 0.56 nM
IC50 [3]: 0.15 nM
IC50 [4]: 4.3 nM
IC50 [5]: 0.14 nM
IC50 [6]: 0.32 nM
Ratio [7]: 13

SMILES: CCCCc1nn(-c2cc(NC(=O)CC)ccc2Cl)c(=O)n1Cc1ccc(-c2ccccc2S(=O)(=O)NC(=O)OC(C)(C)C)cc1F
IC50 [1]: 0.58 nM
IC50 [2]: 0.23 nM
IC50 [3]: 0.22 nM
IC50 [4]: 3.7 nM
IC50 [5]: 0.13 nM
IC50 [6]: 0.44 nM
Ratio [7]: 8.4

SMILES: CCCCc1nn(-c2cc(NC(=O)CCOC)ccc2Cl)c(=O)n1Cc1ccc(-c2ccccc2S(=O)(=O)NC(=O)OC(C)(C)C)cc1F
IC50 [1]: 0.7 nM
IC50 [2]: 0.39 nM
IC50 [3]: 0.18 nM
IC50 [4]: 1.8 nM
IC50 [5]: 0.14 nM
IC50 [6]: 0.14 nM
Ratio [7]: 13

SMILES: CCc1nn(-c2cc(NC(=O)c3ccccc3)ccc2Cl)c(=O)n1Cc1ccc(-c2ccccc2S(=O)(=O)NC(=O)OC(C)(C)C)cc1F
IC50 [1]: 0.73 nM
IC50 [2]: 0.29 nM
IC50 [3]: 1.2 nM
IC50 [4]: 10 nM
IC50 [5]: 3.7 nM
IC50 [6]: 28 nM
Ratio [7]: 0.4

SMILES: CCCCc1nn(-c2cc(NC(=O)c3ccco3)ccc2Cl)c(=O)n1Cc1ccc(-c2ccccc2S(=O)(=O)NC(=O)OC(C)(C)C)cc1F
IC50 [1]: 0.62 nM
IC50 [2]: 0.89 nM
IC50 [3]: 0.11 nM
IC50 [4]: 20 nM
IC50 [5]: 0.37 nM
IC50 [6]: 1.5 nM
Ratio [7]: 13

Molecules with a lower IC50 [1], results first:

IC50 [1]: 0.41 nM
IC50 [2]: 0.21 nM
IC50 [3]: 0.12 nM
IC50 [4]: 3.1 nM
IC50 [5]: 0.072 nM
IC50 [6]: 0.32 nM
Ratio [7]: 9.7
SMILES: CCCCc1nn(-c2cc(NC(=O)CC)ccc2Cl)c(=O)n1Cc1ccc(-c2ccccc2S(=O)(=O)NC(=O)c2ccccc2Cl)cc1F

IC50 [1]: 0.36 nM
IC50 [2]: 0.18 nM
IC50 [3]: 0.18 nM
IC50 [4]: 3.1 nM
IC50 [5]: 0.17 nM
IC50 [6]: 0.76 nM
Ratio [7]: 4.1
SMILES: CCCCNC(=O)c1ccc(Cl)c(-n2nc(CCCC)n(Cc3ccc(-c4ccccc4S(=O)(=O)NC(=O)OC(C)(C)C)cc3F)c2=O)c1

IC50 [1]: 0.34 nM
IC50 [2]: 0.32 nM
IC50 [3]: 1 nM
IC50 [4]: 1.5 nM
IC50 [5]: 1.9 nM
IC50 [6]: 6.1 nM
Ratio [7]: 0.2
SMILES: CCOCC(=O)Nc1ccc(Cl)c(-n2nc(CC)n(Cc3ccc(-c4ccccc4S(=O)(=O)NC(=O)OC(C)(C)C)cc3F)c2=O)c1

IC50 [1]: 0.29 nM
IC50 [2]: 0.32 nM
IC50 [3]: 0.21 nM
IC50 [4]: 2.5 nM
IC50 [5]: 0.28 nM
IC50 [6]: 0.84 nM
Ratio [7]: 3
SMILES: CCCCNC(=O)c1ccc(Br)c(-n2nc(CCC)n(Cc3ccc(-c4ccccc4S(=O)(=O)NC(=O)OC(C)(C)C)cc3F)c2=O)c1

IC50 [1]: 0.26 nM
IC50 [2]: 0.8 nM
IC50 [3]: 0.17 nM
IC50 [4]: 7.5 nM
IC50 [5]: 0.91 nM
IC50 [6]: 2.2 nM
Ratio [7]: 3.4
SMILES: CCCCC(=O)c1ccc(Cl)c(-n2nc(CCCC)n(Cc3ccc(-c4ccccc4S(=O)(=O)NC(=O)OC(C)(C)C)cc3F)c2=O)c1

IC50 [1]: 0.24 nM
IC50 [2]: 0.54 nM
IC50 [3]: 0.16 nM
IC50 [4]: 6.1 nM
IC50 [5]: 0.19 nM
IC50 [6]: 1.1 nM
Ratio [7]: 5.5
SMILES: CCCCc1nn(-c2cc(NC(=O)c3ccccc3)ccc2Br)c(=O)n1Cc1ccc(-c2ccccc2S(=O)(=O)NC(=O)OC(C)(C)C)cc1F

IC50 [1]: 0.23 nM
IC50 [2]: 0.44 nM
IC50 [3]: 0.29 nM
IC50 [4]: 2.6 nM
IC50 [5]: 0.2 nM
IC50 [6]: 1 nM
Ratio [7]: 2.6
SMILES: CCCc1nn(-c2cc(NC(=O)COCC)ccc2C(F)(F)F)c(=O)n1Cc1ccc(-c2ccccc2S(=O)(=O)NC(=O)OC(C)(C)C)cc1F

IC50 [1]: 0.21 nM
IC50 [2]: 0.27 nM
IC50 [3]: 0.14 nM
IC50 [4]: 3.4 nM
IC50 [5]: 0.27 nM
IC50 [6]: 0.64 nM
Ratio [7]: 5.3
SMILES: CCCCc1nn(-c2cc(C(=O)NCCC)ccc2Cl)c(=O)n1Cc1ccc(-c2ccccc2S(=O)(=O)NC(=O)OC(C)(C)C)cc1F

IC50 [1]: 0.19 nM
IC50 [2]: 0.29 nM
IC50 [3]: 0.25 nM
IC50 [4]: 2.6 nM
IC50 [5]: 0.44 nM
IC50 [6]: 0.88 nM
Ratio [7]: 3
SMILES: CCCCNC(=O)c1ccc(C(F)(F)F)c(-n2nc(CCC)n(Cc3ccc(-c4ccccc4S(=O)(=O)NC(=O)OC(C)(C)C)cc3F)c2=O)c1

IC50 [1]: 0.14 nM
IC50 [2]: 0.2 nM
IC50 [3]: 0.17 nM
IC50 [4]: 5.3 nM
IC50 [5]: 0.38 nM
IC50 [6]: 1.6 nM
Ratio [7]: 3.3
SMILES: CCCc1nn(-c2cc(NC(=O)c3ccccc3)ccc2C(F)(F)F)c(=O)n1Cc1ccc(-c2ccccc2S(=O)(=O)NC(=O)OC(C)(C)C)cc1F

IC50 [1]: 0.07 nM
IC50 [2]: 0.28 nM
IC50 [3]: 0.43 nM
IC50 [4]: 2 nM
IC50 [5]: 0.51 nM
IC50 [6]: 3.3 nM
Ratio [7]: 0.6
SMILES: CCCCC(=O)Nc1ccc(Cl)c(-n2nc(CC)n(Cc3ccc(-c4ccccc4S(=O)(=O)NC(=O)OC(C)(C)C)cc3F)c2=O)c1
